# From ChEMBL document CHEMBL1148769, “3,17-disubstituted 2-alkylestra-1,3,5(10)-trien-3-ol derivatives: synthesis, in vitro and in vivo anticancer activity” (J Med Chem, 2007)
# Calls of active or inactive are those of the source. No cut-off for these calls is given here.
# System: DU-145
# Experiment: Antiproliferative activity against human DU145 cells after 96 hrs by WST1 assay
# Type: functional
# Conditions: DU-145, 96 h
# Method in brief: (§1)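 Cells kept in RPMI-1640 with 10% FBS, penicillin and streptomycin at 37 °C in 5% CO2. Seeded at 5000 cells/well, exposed to 10^-9-10^-4 M compound or vehicle for 96 h. Live cells counted by WST-1 and viability expressed as % of mean control, from which GI50 was calculated. Triplicate experiments.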
row,Structure (SMILES),GI50 [µM]
1,CCc1cc2c(cc1OS(N)(=O)=O)CC[C@@H]1[C@@H]2CC[C@]2(C)[C@@H](OC(N)=O)CC[C@@H]12,0.22
2,CCc1cc2c(cc1OS(N)(=O)=O)CC[C@@H]1[C@@H]2CC[C@]2(C)[C@@H](OS(N)(=O)=O)CC[C@@H]12,0.21
3,CCCCc1cc2c(cc1OS(N)(=O)=O)CC[C@@H]1[C@@H]2CC[C@]2(C)[C@@H](OC(C)=O)CC[C@@H]12,18.4
4,CCCCc1cc2c(cc1O)CC[C@@H]1[C@@H]2CC[C@]2(C)[C@@H](O)CC[C@@H]12,> 100
5,Cc1cc2c(cc1O)CC[C@@H]1[C@@H]2CC[C@]2(C)[C@@H](O)CC[C@@H]12,51
6,COc1cc2c(cc1OS(N)(=O)=O)CC[C@@H]1[C@@H]2CC[C@]2(C)[C@@H](OC(N)=O)CC[C@@H]12,1.34
7,Cc1cc2c(cc1OS(N)(=O)=O)CC[C@@H]1[C@@H]2CC[C@]2(C)[C@@H](OS(N)(=O)=O)CC[C@@H]12,0.38
8,C[C@]12CC[C@@H]3c4ccc(OS(N)(=O)=O)cc4CC[C@H]3[C@@H]1CC[C@@H]2OS(N)(=O)=O,11.5
9,Cc1cc2c(cc1OS(N)(=O)=O)CC[C@@H]1[C@@H]2CC[C@]2(C)[C@@H](OC(N)=O)CC[C@@H]12,1.9
10,CC(C)c1cc2c(cc1OS(N)(=O)=O)CC[C@@H]1[C@@H]2CC[C@]2(C)[C@@H](OS(N)(=O)=O)CC[C@@H]12,1.8
11,CC(C)c1cc2c(cc1O)CC[C@@H]1[C@@H]2CC[C@]2(C)[C@@H](O)CC[C@@H]12,23
12,CCCCc1cc2c(cc1OS(N)(=O)=O)CC[C@@H]1[C@@H]2CC[C@]2(C)[C@@H](OS(N)(=O)=O)CC[C@@H]12,9
13,C[C@]12CC[C@@H]3c4ccc(OS(N)(=O)=O)cc4CC[C@H]3[C@@H]1CC[C@@H]2OC(N)=O,> 100
14,COc1cc2c(cc1OS(N)(=O)=O)CC[C@@H]1[C@@H]2CC[C@]2(C)[C@@H](OS(N)(=O)=O)CC[C@@H]12,0.34
15,CC(C)(C)c1cc2c(cc1O)CC[C@@H]1[C@@H]2CC[C@]2(C)[C@@H](O)CC[C@@H]12,24
16,CCc1cc2c(cc1O)CC[C@@H]1[C@@H]2CC[C@]2(C)[C@@H](O)CC[C@@H]12,10.3
17,CCCc1cc2c(cc1O)CC[C@@H]1[C@@H]2CC[C@]2(C)[C@@H](O)CC[C@@H]12,15
18,CCc1cc2c(cc1OS(N)(=O)=O)CC[C@@H]1[C@@H]2CC[C@]2(C)[C@@H](OC(C)=O)CC[C@@H]12,1.6
19,CC(C)c1cc2c(cc1OS(N)(=O)=O)CC[C@@H]1[C@@H]2CC[C@]2(C)[C@@H](OC(N)=O)CC[C@@H]12,2.4
20,CCCc1cc2c(cc1OS(N)(=O)=O)CC[C@@H]1[C@@H]2CC[C@]2(C)[C@@H](OC(C)=O)CC[C@@H]12,61.3
21,CCCCc1cc2c(cc1OS(N)(=O)=O)CC[C@@H]1[C@@H]2CC[C@]2(C)[C@@H](OC(N)=O)CC[C@@H]12,15
22,CCCc1cc2c(cc1OS(N)(=O)=O)CC[C@@H]1[C@@H]2CC[C@]2(C)[C@@H](OC(N)=O)CC[C@@H]12,21
23,CCCc1cc2c(cc1OS(N)(=O)=O)CC[C@@H]1[C@@H]2CC[C@]2(C)[C@@H](OS(N)(=O)=O)CC[C@@H]12,3.4
24,CC(C)(C)c1cc2c(cc1OS(N)(=O)=O)CC[C@@H]1[C@@H]2CC[C@]2(C)[C@@H](OC(N)=O)CC[C@@H]12,13
25,CC(C)(C)c1cc2c(cc1OS(N)(=O)=O)CC[C@@H]1[C@@H]2CC[C@]2(C)[C@@H](OS(N)(=O)=O)CC[C@@H]12,> 10

# System: MDA-MB-231
# Experiment: Antiproliferative activity against human MDA-MB-231 cells after 96 hrs by WST1 assay
# Type: functional
# Conditions: MDA-MB-231, 96 h
# Method in brief: as §1
row,Structure (SMILES),GI50 [µM]
1,CCc1cc2c(cc1OS(N)(=O)=O)CC[C@@H]1[C@@H]2CC[C@]2(C)[C@@H](OC(N)=O)CC[C@@H]12,0.39
2,CCc1cc2c(cc1OS(N)(=O)=O)CC[C@@H]1[C@@H]2CC[C@]2(C)[C@@H](OS(N)(=O)=O)CC[C@@H]12,0.21
3,CCCCc1cc2c(cc1OS(N)(=O)=O)CC[C@@H]1[C@@H]2CC[C@]2(C)[C@@H](OC(C)=O)CC[C@@H]12,21.6
4,CCCCc1cc2c(cc1O)CC[C@@H]1[C@@H]2CC[C@]2(C)[C@@H](O)CC[C@@H]12,> 100
5,COc1cc2c(cc1OS(N)(=O)=O)CC[C@@H]1[C@@H]2CC[C@]2(C)[C@@H](OC(N)=O)CC[C@@H]12,1.15
6,Cc1cc2c(cc1OS(N)(=O)=O)CC[C@@H]1[C@@H]2CC[C@]2(C)[C@@H](OS(N)(=O)=O)CC[C@@H]12,0.25
7,C[C@]12CC[C@@H]3c4ccc(OS(N)(=O)=O)cc4CC[C@H]3[C@@H]1CC[C@@H]2OS(N)(=O)=O,18.3
8,COc1cc2c(cc1O)CC[C@@H]1[C@@H]2CC[C@]2(C)[C@@H](O)CC[C@@H]12 [2-METHOXYESTRADIOL],0.94
9,Cc1cc2c(cc1OS(N)(=O)=O)CC[C@@H]1[C@@H]2CC[C@]2(C)[C@@H](OC(N)=O)CC[C@@H]12,4.7
10,CCCCc1cc2c(cc1OS(N)(=O)=O)CC[C@@H]1[C@@H]2CC[C@]2(C)[C@@H](OS(N)(=O)=O)CC[C@@H]12,10.7
11,C[C@]12CC[C@@H]3c4ccc(OS(N)(=O)=O)cc4CC[C@H]3[C@@H]1CC[C@@H]2OC(N)=O,> 100
12,COc1cc2c(cc1OS(N)(=O)=O)CC[C@@H]1[C@@H]2CC[C@]2(C)[C@@H](OS(N)(=O)=O)CC[C@@H]12,0.28
13,CCc1cc2c(cc1O)CC[C@@H]1[C@@H]2CC[C@]2(C)[C@@H](O)CC[C@@H]12,8
14,CCCc1cc2c(cc1O)CC[C@@H]1[C@@H]2CC[C@]2(C)[C@@H](O)CC[C@@H]12,16.6
15,CC(C)c1cc2c(cc1OS(N)(=O)=O)CC[C@@H]1[C@@H]2CC[C@]2(C)[C@@H](OC(N)=O)CC[C@@H]12,3.4
16,CCCc1cc2c(cc1OS(N)(=O)=O)CC[C@@H]1[C@@H]2CC[C@]2(C)[C@@H](OC(C)=O)CC[C@@H]12,20.4
17,CCCCc1cc2c(cc1OS(N)(=O)=O)CC[C@@H]1[C@@H]2CC[C@]2(C)[C@@H](OC(N)=O)CC[C@@H]12,> 100
18,CCCc1cc2c(cc1OS(N)(=O)=O)CC[C@@H]1[C@@H]2CC[C@]2(C)[C@@H](OC(N)=O)CC[C@@H]12,14.5
19,CCCc1cc2c(cc1OS(N)(=O)=O)CC[C@@H]1[C@@H]2CC[C@]2(C)[C@@H](OS(N)(=O)=O)CC[C@@H]12,6.4
20,CC(C)(C)c1cc2c(cc1OS(N)(=O)=O)CC[C@@H]1[C@@H]2CC[C@]2(C)[C@@H](OC(N)=O)CC[C@@H]12,17

# System: MCF7
# Experiment: Antiproliferative activity against human MCF7 cells by WST1 assay
# Type: functional
# Conditions: not given
row,Structure (SMILES),GI50 [µM]
1,CCc1cc2c(cc1OS(N)(=O)=O)CC[C@@H]1[C@@H]2CC[C@]2(C)[C@@H](OC(N)=O)CC[C@@H]12,0.64
2,COc1cc2c(cc1OS(N)(=O)=O)CC[C@@H]1[C@@H]2CC[C@]2(C)[C@@H](OC(N)=O)CC[C@@H]12,3.5
3,C[C@]12CC[C@@H]3c4ccc(OS(N)(=O)=O)cc4CC[C@H]3[C@@H]1CC[C@@H]2OC(N)=O,45

# Target: T1, Steryl-sulfatase (Homo sapiens, UniProt P08842)
# T1 sequence (P08842 whole entry): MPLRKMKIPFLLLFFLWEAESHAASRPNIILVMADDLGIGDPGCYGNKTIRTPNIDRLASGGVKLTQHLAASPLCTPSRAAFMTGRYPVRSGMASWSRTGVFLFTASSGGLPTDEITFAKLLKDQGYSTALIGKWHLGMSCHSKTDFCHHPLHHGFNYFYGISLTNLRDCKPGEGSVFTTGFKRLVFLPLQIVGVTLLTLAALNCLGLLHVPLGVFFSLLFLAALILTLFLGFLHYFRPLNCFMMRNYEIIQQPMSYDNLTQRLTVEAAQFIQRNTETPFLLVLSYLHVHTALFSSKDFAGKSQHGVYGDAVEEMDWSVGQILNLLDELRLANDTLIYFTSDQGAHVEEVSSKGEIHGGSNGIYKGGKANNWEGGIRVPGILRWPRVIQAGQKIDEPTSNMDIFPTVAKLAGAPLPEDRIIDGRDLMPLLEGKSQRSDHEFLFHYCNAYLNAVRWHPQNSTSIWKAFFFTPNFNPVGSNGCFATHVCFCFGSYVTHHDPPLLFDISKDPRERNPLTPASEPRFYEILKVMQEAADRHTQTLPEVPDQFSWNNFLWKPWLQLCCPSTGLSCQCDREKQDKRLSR
# Experiment: Inhibition of steroid sulfatase in placental microsomes
# Parameters: species or system Placenta
# Conditions: not given
# Method in brief: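 Radiometric assay of STS activity in placental microsomes: conversion of tritiated estradiol-3-sulfate to estradiol is measured.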
row,Structure (SMILES),IC50 [µM]
1,COc1cc2c(cc1OS(N)(=O)=O)CC[C@@H]1[C@@H]2CC[C@]2(C)[C@@H](OC(N)=O)CC[C@@H]12,0.52
2,C[C@]12CC[C@@H]3c4ccc(OS(N)(=O)=O)cc4CC[C@H]3[C@@H]1CC[C@@H]2OC(N)=O,0.04

# System: MDA-MB-231
# Experiment: Antitumor activity against human MDA-MB-231 cells xenografted athymic mouse at 60 mg/kg/day, po after 28 days
# Type: functional, organism-based
# Conditions: not given
# Method in brief: (§2)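 Female NCr-nude mice, 6-8 weeks old, bearing MDA-MB-231 xenografts, dosed orally in THF/PG vehicle from day 10. Schedules: 60 mg/kg daily for 28 d (to day 38), 90 mg/kg Mon/Wed/Fri × 4 (to day 36), or 200 mg/kg weekly × 4 (to day 32). Tumor volume was (w² × l)/2; one-way ANOVA against control.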
row,Structure (SMILES),Activity
1,CCc1cc2c(cc1OS(N)(=O)=O)CC[C@@H]1[C@@H]2CC[C@]2(C)[C@@H](OS(N)(=O)=O)CC[C@@H]12,Active

# System: MDA-MB-231
# Experiment: Antitumor activity against human MDA-MB-231 cells xenografted athymic mouse at 90 mg/kg, po thrice a week for 4 weeks
# Type: functional, organism-based
# Parameters: dose 90 mg/kg
# Conditions: not given
# Method in brief: as §2
row,Structure (SMILES),Activity
1,CCc1cc2c(cc1OS(N)(=O)=O)CC[C@@H]1[C@@H]2CC[C@]2(C)[C@@H](OS(N)(=O)=O)CC[C@@H]12,Active

# System: MDA-MB-231
# Experiment: Antitumor activity against human MDA-MB-231 cells xenografted athymic mouse at 200 mg/kg, po, once a week for 4 weeks
# Type: functional, organism-based
# Parameters: dose 200 mg/kg
# Conditions: not given
# Method in brief: as §2
row,Structure (SMILES),Activity
1,CCc1cc2c(cc1OS(N)(=O)=O)CC[C@@H]1[C@@H]2CC[C@]2(C)[C@@H](OS(N)(=O)=O)CC[C@@H]12,Active

# System: DU-145
# Experiment: Antitumor activity against human DU145 cells xenografted athymic mouse at 10 mg/kg/day, po after 25 days
# Type: functional
# Conditions: not given
# Method in brief: (§3)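 Male NCr-nude mice, 6-8 weeks old, implanted s.c. in the flank with 5 × 10⁶ DU145 cells; treatment began once tumors reached about 50-100 mm³. Dosed orally at 10, 20 or 40 mg/kg once daily for 28 d. Tumor volume was (w² × l)/2 and inhibition read after 25 days of treatment (day 35).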
row,Structure (SMILES),Activity [%]
1,CCc1cc2c(cc1OS(N)(=O)=O)CC[C@@H]1[C@@H]2CC[C@]2(C)[C@@H](OS(N)(=O)=O)CC[C@@H]12,24

# System: DU-145
# Experiment: Antitumor activity against human DU145 cells xenografted athymic mouse at 20 mg/kg/day, po after 25 days
# Type: functional
# Conditions: not given
# Method in brief: as §3
row,Structure (SMILES),Activity [%]
1,CCc1cc2c(cc1OS(N)(=O)=O)CC[C@@H]1[C@@H]2CC[C@]2(C)[C@@H](OS(N)(=O)=O)CC[C@@H]12,27

# System: DU-145
# Experiment: Antitumor activity against human DU145 cells xenografted athymic mouse at 40 mg/kg/day, po after 25 days
# Type: functional
# Conditions: not given
# Method in brief: as §3
row,Structure (SMILES),Activity [%]
1,CCc1cc2c(cc1OS(N)(=O)=O)CC[C@@H]1[C@@H]2CC[C@]2(C)[C@@H](OS(N)(=O)=O)CC[C@@H]12,65
